In brackets after ≈: the same amount, converted by molar mass.

One test has as its system Enterobacter cloacae. As to the kind of experiment: Antibacterial activity against gram negative organism, […] (MA2646). It counts as functional.
Test [1] concerns Staphylococcus aureus. As to the kind of experiment: Antibacterial activity was determined against gram positive organism, Staphylococcus aureus (H228). It counts as functional. The method in brief:
(§1)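 MIC by standard microtitration against a panel of 10 representative Gram-negative and Gram-positive organisms; values reported in µg/mL.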

Test [2] concerns Staphylococcus aureus. As to the kind of experiment: Antibacterial activity was determined against gram positive organism, Staphylococcus aureus (UC76). It counts as functional. In outline: as §1
Test [3] is described as follows: MIC ratio measured as the mean MICs of gram-negative bacteria. The test is classed as functional. The method in brief:
(§2)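 Geometric mean of the MICs (µg/mL) over the Gram-negative or the Gram-positive strains of the 10-organism microtitration panel, calculated separately for each class.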

The test system of another test is Escherichia coli. As to the kind of experiment: Antibacterial activity was determined against gram negative organism, E. coli(vogel). It counts as functional. In outline:
as §1

Another test concerns Enterococcus faecalis. As to the kind of experiment: Antibacterial activity was determined against gram positive organism, Streptococcus faecalis (MGH-2). It counts as functional. The method in brief:
as §1

A further test has as its system Streptococcus pyogenes. As to the kind of experiment: Antibacterial activity was determined against gram positive organism, Streptococcus pyogenes (C203). The test is classed as functional. The method in brief:
as §1

For the next test, the system named is Klebsiella pneumoniae. As to the kind of experiment: Antibacterial activity was determined against gram negative organism, K. pneumoniae (MGH-2). The test is classed as functional. The method in brief:
as §1

The test system of a further test is Streptococcus pneumoniae. As to the kind of experiment: Antibacterial activity was determined against gram positive organism, Streptococcus pneumoniae (SV-1). It counts as functional. The method in brief:
as §1

Test [4] is described as follows: MIC ratio measured as the mean MICs of gram-positive bacteria. It counts as functional. In outline: as §2
Another test deals with Pseudomonas aeruginosa. As to the kind of experiment: Antibacterial activity was determined against gram negative organism, Pseudomonas aeruginosa (UI-18). It counts as functional. In outline: as §1
A further test concerns Bacteria. As to the kind of experiment: Antibacterial activity was determined against gram negative organism, Providencia rettgeri. (M1771). The test is classed as functional. The method in brief: as §1
In test [5] the target is DNA gyrase (Escherichia coli) (UniProt P0AES6+P0AES4).

The term MIC denotes the lowest concentration found to suppress growth. Higher therefore signals weaker potency. Consider `O=C(O)c1cn(-c2ccc(F)cc2F)c2cc(N3CCNCC3)c(F)cc2c1=O`, for which the MIC against Enterobacter cloacae came to 0.05 µg/mL (≈ 0.124 µM); against Staphylococcus aureus [1], 0.4 µg/mL (≈ 0.992 µM); against Staphylococcus aureus [2] it was 0.05 µg/mL (≈ 0.124 µM); against Escherichia coli, 0.05 µg/mL (≈ 0.124 µM); with Enterococcus faecalis, 0.4 µg/mL (≈ 0.992 µM); against Streptococcus pyogenes it was 0.2 µg/mL (≈ 0.496 µM). The MIC stood at 0.1 µg/mL (≈ 0.248 µM) with Klebsiella pneumoniae, 0.1 µg/mL (≈ 0.248 µM) against Streptococcus pneumoniae, 0.8 µg/mL (≈ 1.98 µM) in the test with Pseudomonas aeruginosa and 0.1 µg/mL (≈ 0.248 µM) in the test on Bacteria. Besides, the Ratio came out at 0.11 in test [3] and 0.17 in test [4].

Turning to `CC1CN(c2cc3c(cc2F)c(=O)c(C(=O)O)cn3-c2ccc(F)cc2F)CCN1` (stereo not drawn) [TEMAFLOXACIN], the MIC is 0.05 µg/mL (≈ 0.12 µM) against Enterobacter cloacae; 0.1 µg/mL (≈ 0.24 µM) in the test with Staphylococcus aureus [1]; 0.025 µg/mL (≈ 0.0599 µM) in the test with Staphylococcus aureus [2]; 0.05 µg/mL (≈ 0.12 µM) in the test on Escherichia coli; 0.2 µg/mL (≈ 0.479 µM) against Enterococcus faecalis; 0.1 µg/mL (≈ 0.24 µM) with Streptococcus pyogenes. Moreover, the MIC was 0.1 µg/mL (≈ 0.24 µM) against Klebsiella pneumoniae, 0.1 µg/mL (≈ 0.24 µM) against Streptococcus pneumoniae, 1.6 µg/mL (≈ 3.83 µM) against Pseudomonas aeruginosa and 0.2 µg/mL (≈ 0.479 µM) in the test on Bacteria. Further, the Ratio in test [3] stood at 0.15; in [4], 0.087. This molecule registered a DNA cleavage in [5] of 0.75 µg/mL.

On to `CCc1c(F)c(N2CCNC(C)C2)cc2c1c(=O)c(C(=O)O)cn2C1CC1` (stereo not drawn), for which the MIC in the test on Enterobacter cloacae is 0.8 µg/mL (≈ 2.14 µM); against Staphylococcus aureus [1], 6.3 µg/mL (≈ 16.9 µM); against Staphylococcus aureus [2], 3.1 µg/mL (≈ 8.3 µM); against Escherichia coli, 0.4 µg/mL (≈ 1.07 µM); in the test with Enterococcus faecalis, > 25 µg/mL; against Streptococcus pyogenes, 25 µg/mL (≈ 66.9 µM). Further, the MIC against Klebsiella pneumoniae was 1.6 µg/mL (≈ 4.28 µM); against Streptococcus pneumoniae it was 12.5 µg/mL (≈ 33.5 µM); in the test on Pseudomonas aeruginosa it was 6.3 µg/mL (≈ 16.9 µM); against Bacteria it was 6.3 µg/mL (≈ 16.9 µM). Further, the Ratio in [3] came to 1.83; in test [4], 10.9.

Take `Cc1c(F)c(N2CCC(C)(CN)C2)cc2c1c(=O)c(C(=O)O)cn2C1CC1` (stereo not drawn): the MIC with Enterobacter cloacae came out at 0.1 µg/mL (≈ 0.268 µM); against Staphylococcus aureus [1], 0.025 µg/mL (≈ 0.0669 µM); in the test on Staphylococcus aureus [2], 0.006 µg/mL (≈ 0.0161 µM); in the test on Escherichia coli, 0.1 µg/mL (≈ 0.268 µM); against Enterococcus faecalis, 0.1 µg/mL (≈ 0.268 µM); with Streptococcus pyogenes it was 0.013 µg/mL (≈ 0.0348 µM). For the same molecule, the MIC worked out at 0.4 µg/mL (≈ 1.07 µM) in the test with Klebsiella pneumoniae, 0.006 µg/mL (≈ 0.0161 µM) with Streptococcus pneumoniae, 1.6 µg/mL (≈ 4.28 µM) against Pseudomonas aeruginosa and 0.8 µg/mL (≈ 2.14 µM) in the test on Bacteria. Besides, the Ratio in test [3] was 0.35; in test [4] it was 0.016. This molecule also registered a DNA cleavage in [5] of 0.75 µg/mL.

With `NC1CCN(c2cc3c(cc2F)c(=O)c(C(=O)O)cn3-c2ccc(F)cc2F)C1` (stereo not drawn), the MIC against Enterobacter cloacae worked out at 0.05 µg/mL (≈ 0.124 µM); against Staphylococcus aureus [1], 0.05 µg/mL (≈ 0.124 µM); in the test with Staphylococcus aureus [2], 0.013 µg/mL (≈ 0.0322 µM); in the test on Escherichia coli, 0.025 µg/mL (≈ 0.062 µM); in the test with Enterococcus faecalis it was 0.1 µg/mL (≈ 0.248 µM); against Streptococcus pyogenes it was 0.025 µg/mL (≈ 0.062 µM). Moreover, the MIC with Klebsiella pneumoniae was found to be 0.05 µg/mL (≈ 0.124 µM); against Streptococcus pneumoniae, 0.025 µg/mL (≈ 0.062 µM); with Pseudomonas aeruginosa it was 0.4 µg/mL (≈ 0.992 µM); in the test with Bacteria it was 0.1 µg/mL (≈ 0.248 µM). Moreover, the Ratio in test [3] came out at 0.076; in test [4] it was 0.033.

Turning to `CCn1cc(C(=O)O)c(=O)c2cc(F)c(N3CCC(N)C3)cc21` (stereo not drawn), the MIC was 0.1 µg/mL (≈ 0.313 µM) against Enterobacter cloacae; 0.8 µg/mL (≈ 2.51 µM) against Staphylococcus aureus [1]; 0.1 µg/mL (≈ 0.313 µM) against Staphylococcus aureus [2]; 0.1 µg/mL (≈ 0.313 µM) against Escherichia coli; 0.8 µg/mL (≈ 2.51 µM) in the test with Enterococcus faecalis; 0.4 µg/mL (≈ 1.25 µM) in the test with Streptococcus pyogenes. In addition, the minimum inhibitory concentration (MIC) stood at 0.2 µg/mL (≈ 0.626 µM) against Klebsiella pneumoniae, 0.4 µg/mL (≈ 1.25 µM) in the test on Streptococcus pneumoniae, 0.8 µg/mL (≈ 2.51 µM) in the test on Pseudomonas aeruginosa and 0.2 µg/mL (≈ 0.626 µM) with Bacteria. Also, the results for the Ratio in test [3] and in test [4] were 0.2 and 0.4, respectively. Also, in [5], the DNA cleavage was 2.5 µg/mL.

`O=C(O)c1cn(C2CC2)c2c(Cl)c(N3CCNCC3)c(F)cc2c1=O`: the MIC came to 0.025 µg/mL (≈ 0.0683 µM) with Enterobacter cloacae; 0.1 µg/mL (≈ 0.273 µM) against Staphylococcus aureus [1]; 0.05 µg/mL (≈ 0.137 µM) against Staphylococcus aureus [2]; 0.025 µg/mL (≈ 0.0683 µM) in the test on Escherichia coli; 0.4 µg/mL (≈ 1.09 µM) in the test with Enterococcus faecalis; 0.2 µg/mL (≈ 0.547 µM) in the test on Streptococcus pyogenes. Also, the MIC is 0.05 µg/mL (≈ 0.137 µM) in the test with Klebsiella pneumoniae, 0.1 µg/mL (≈ 0.273 µM) against Streptococcus pneumoniae, 0.4 µg/mL (≈ 1.09 µM) in the test on Pseudomonas aeruginosa and 0.1 µg/mL (≈ 0.273 µM) against Bacteria. Besides, the figures for the Ratio in [3] and in [4] were 0.066 and 0.13, respectively. Besides, in test [5], the DNA cleavage amounted to 0.5 µg/mL.

Take `CCc1c(F)c(N2CCNCC2)cc2c1c(=O)c(C(=O)O)cn2C1CC1`: the MIC against Enterobacter cloacae was 0.8 µg/mL (≈ 2.23 µM); against Staphylococcus aureus [1], 25 µg/mL (≈ 69.6 µM); in the test with Staphylococcus aureus [2], 6.3 µg/mL (≈ 17.5 µM); in the test with Escherichia coli, 0.4 µg/mL (≈ 1.11 µM); against Enterococcus faecalis it was > 25 µg/mL; against Streptococcus pyogenes, 25 µg/mL (≈ 69.6 µM). The MIC in the test with Klebsiella pneumoniae came out at 1.6 µg/mL (≈ 4.45 µM); with Streptococcus pneumoniae it was 12.5 µg/mL (≈ 34.8 µM); against Pseudomonas aeruginosa it was 12.5 µg/mL (≈ 34.8 µM); against Bacteria it was 6.3 µg/mL (≈ 17.5 µM). Further, the Ratio in [3] was found to be 1.91; in test [4], 16.2.

As to `Cc1c(F)c(N2CCC(N)C2)cc2c1c(=O)c(C(=O)O)cn2-c1ccc(F)cc1F` (stereo not drawn), the MIC against Enterobacter cloacae was 0.05 µg/mL (≈ 0.12 µM); against Staphylococcus aureus [1], 0.05 µg/mL (≈ 0.12 µM); in the test on Staphylococcus aureus [2], 0.013 µg/mL (≈ 0.0311 µM); in the test with Escherichia coli, 0.05 µg/mL (≈ 0.12 µM); with Enterococcus faecalis, 0.1 µg/mL (≈ 0.24 µM); against Streptococcus pyogenes it was 0.05 µg/mL (≈ 0.12 µM). The MIC amounted to 0.1 µg/mL (≈ 0.24 µM) against Klebsiella pneumoniae, 0.025 µg/mL (≈ 0.0599 µM) with Streptococcus pneumoniae, 0.8 µg/mL (≈ 1.92 µM) against Pseudomonas aeruginosa and 0.2 µg/mL (≈ 0.479 µM) against Bacteria. Also, the Ratio in test [3] stood at 0.13; in test [4], 0.038. The molecule further came in with a DNA cleavage in [5] of 0.37 µg/mL.

Source of the values: ChEMBL document CHEMBL1125920, “Synthesis and biological activity of 5-alkyl-1,7,8-trisubstituted-6-fluoroquinoline-3-carboxylic acids” (1991).
